Assay results taken from ChEMBL document CHEMBL4414651, “Discovery and Optimization of Salicylic Acid-Derived Sulfonamide Inhibitors of the WD Repeat-Containing Protein 5-MYC Protein-Protein Interaction” (J Med Chem, 2019).
One block for each compound: values may come before it. Calls of active or inactive are those of the source. The calls are words filed in the database; no cut-off is given here.

Tests used:
[1] = molecular target: T1, WD repeat-containing protein 5 (Homo sapiens, UniProt P61964); test: Binding affinity to WDR5 (unknown origin) assessed as inhibition of WDR5-MLL1 protein-protein interaction by TR-FRET assay
[2] = molecular target: T1, WD repeat-containing protein 5; test: Binding affinity to N-terminal FLAG-tagged human full-length WDR5 expressed in HEK293T cells harboring human C-terminal HA-tagged c-MYC assessed as disruption of WDR5-RBBP5 protein-protein interaction at 50 uM by SDS-PAGE based immunoblot assay; assay type: cell-based
Summary of the method: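 HEK293 cells expressing FLAG-WDR5 and c-MYC-HA were kept in DMEM with 10% FBS, hygromycin B 50 μg/mL and puromycin 100 ng/mL. Lysates in Tris pH 8.0/NaCl/EDTA/1% Triton buffer were treated with compound at 50 μM or 6.25–50 μM. α-FLAG magnetic M2 beads, 2 h at 4 °C, then SDS-PAGE and α-RBBP5 immunoblot. Quantified against vehicle; at least two independent repeats.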

[3] = molecular target: T1, WD repeat-containing protein 5; test: Binding affinity to N-terminal FLAG-tagged human full-length WDR5 expressed in HEK293T cells harboring human C-terminal HA-tagged c-MYC assessed as disruption of WDR5-c-MYC protein-protein interaction at 50 uM by SDS-PAGE based immunoblot assay; assay type: cell-based
[4] = molecular target: T1, WD repeat-containing protein 5
Homo sapiens = organism: Homo sapiens; test: Inhibition of human MLL1/WDR5/RBBP5/ASH2L/DPY30 complex assessed as reduction in histone methyl-transferase activity using H3-peptide as substrate
[5] = molecular target: T1, WD repeat-containing protein 5; test: Binding affinity to N-terminal FLAG-tagged human full-length WDR5 […] assessed as change in melting temperature at 10 uM by differential scanning fluorimetry
Summary of the method: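 Thermal shift (differential scanning fluorimetry) on WDR5, with compounds at 10 μM. Samples were run in triplicate, and ΔTm is the average melting-temperature shift read by fluorescence.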

[6] = Solubility of the compound; assay type: physicochemical
Summary of the method: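 Kinetic solubility, measured by an outside contract lab using a standard commercial assay format.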

[7] = Protein binding in plasma (unknown origin) assessed as unbound fraction; assay type: ADME, cell-free
[8] = Apparent permeability from apical to basolateral side in MDCK cells; assay type: ADME, cell-based, Canis lupus familiaris; conditions: dog

Compound: O=C(O)c1cc(C2CC2)cc(NS(=O)(=O)c2cc(Br)ccc2O)c1O
inhibition [1]: inactive | Activity [2]: Active | Activity [3]: Active | Kd [4]: 184 nM

Compound: O=C(O)c1c(O)c(NS(=O)(=O)c2cc(Br)cc(Cl)c2O)cc(C2CC2)c1F
inhibition (Homo sapiens): Active | Activity [2]: Active | Activity [3]: Active | Kd [4]: 50 nM

Kd [4]: 272 nM
Compound: CS(=O)(=O)c1cc(C2(C#N)CCC2)cc(NS(=O)(=O)c2cc(Br)cc3cccnc23)c1O

Compound: O=C(O)c1cc(S(F)(F)(F)(F)F)cc(NS(=O)(=O)c2cc(Br)cc(Cl)c2O)c1O
ΔTm [5]: 8.42 °C | Kd [4]: 31 nM

Compound: O=S(=O)(Nc1cc(C2(C(F)(F)F)CC2)ccc1O)c1cc(Br)ccc1O
Kd [4]: 547 nM

Compound: O=C(O)c1cc(NS(=O)(=O)c2cc(Br)cc(Cl)c2O)cc(S(F)(F)(F)(F)F)c1
inhibition (Homo sapiens): Active | inhibition [1]: inactive | Kd [4]: 29 nM

Compound: O=S(=O)(Nc1cc(OC(F)(F)F)ccc1O)c1cc(Br)ccc1O
Kd [4]: 549 nM

Kd [4]: 27700 nM
Compound: COc1ccc(Br)cc1S(=O)(=O)Nc1ccc(Cl)cc1O

Compound: CNC(=O)c1cc(S(F)(F)(F)(F)F)cc(NS(=O)(=O)c2cc(Br)cc(Cl)c2O)c1O
Activity [3]: Active | Kd [4]: 190 nM

Compound: CS(=O)(=O)c1cc(NS(=O)(=O)c2cc(Br)cc(Cl)c2O)cc(C2(C#N)CCC2)c1
Kd [4]: 215 nM

Kd [4]: 122 nM
Compound: CNC(=O)c1cc(S(F)(F)(F)(F)F)cc(NS(=O)(=O)c2cc(Br)cc3cccnc23)c1O

Compound: O=C(O)c1c(O)c(NS(=O)(=O)c2cc(Br)ccc2O)cc(C2CC2)c1F
inhibition (Homo sapiens): Active | solubility [6]: > 100 µM | Fu [7]: < 0.0008% | Papp [8]: 0.61 ×10⁻⁶ cm/s | Kd [4]: 122 nM

Compound: COc1ccc(Cl)cc1S(=O)(=O)Nc1cc(Cl)ccc1O
Kd [4]: 8410 nM

Compound: N#CC1(c2ccc(O)c(NS(=O)(=O)c3cc(Br)ccc3O)c2)CC1
inhibition [1]: inactive | Kd [4]: 852 nM

Activity [3]: Active | Kd [4]: 906 nM
Compound: CNC(=O)c1cc(C2(C#N)CCC2)cc(NS(=O)(=O)c2cc(Br)ccc2OC)c1O

Compound: CS(=O)(=O)c1cc(Cl)cc(NS(=O)(=O)c2cc(Br)ccc2O)c1
solubility [6]: > 100 µM | Fu [7]: 0.004% | Papp [8]: 4.79 ×10⁻⁶ cm/s | Kd [4]: 1880 nM

Compound: O=S(=O)(Nc1cc(Cl)ccc1O)c1cc(Br)ccc1O
solubility [6]: > 100 µM | Fu [7]: < 0.0026% | Papp [8]: 36.4 ×10⁻⁶ cm/s | Kd [4]: 1250 nM

Compound: CNC(=O)c1cc(Cl)cc(NS(=O)(=O)c2cc(Br)cc(Cl)c2O)c1O
Kd [4]: 298 nM

Compound: O=C(O)c1cc(Cl)cc(NS(=O)(=O)c2cc(Br)ccc2O)c1
Kd [4]: 2880 nM

Compound: O=C(O)c1cc(NS(=O)(=O)c2cc(Br)ccc2O)cc(OC(F)(F)F)c1
Kd [4]: 194 nM

Compound: CS(=O)(=O)c1cc(S(F)(F)(F)(F)F)cc(NS(=O)(=O)c2cc(Br)cc(Cl)c2O)c1O
solubility [6]: > 100 µM | Fu [7]: < 0.0003% | Papp [8]: 18.6 ×10⁻⁶ cm/s | Kd [4]: 45 nM

Kd [4]: 71000 nM
Compound: CCOc1cc(S(=O)(=O)Nc2ccccc2C(=O)O)ccc1F

Compound: CNC(=O)c1cc(NS(=O)(=O)c2cc(Br)cc(Cl)c2O)cc(C2(C#N)CCC2)c1
Kd [4]: 128 nM

Compound: N#CC1(c2cc(NS(=O)(=O)c3cc(Br)ccc3O)cc(C(=O)O)c2)CCC1
inhibition [1]: inactive | Kd [4]: 229 nM

inhibition (Homo sapiens): Active
Compound: COc1ccc(Br)cc1S(=O)(=O)Nc1cc(Cl)ccc1O

Compound: O=S(=O)(Nc1cc(C2CC2)ccc1O)c1cc(Br)ccc1O
Kd [4]: 818 nM

Compound: CS(=O)(=O)c1cc(S(F)(F)(F)(F)F)cc(NS(=O)(=O)c2cc(Br)ccc2O)c1O
Kd [4]: 167 nM

Compound: CNC(=O)c1c(O)c(NS(=O)(=O)c2cc(Br)cc(Cl)c2O)cc(C2CC2)c1F
inhibition (Homo sapiens): Active | Activity [2]: Active | Activity [3]: Active | Kd [4]: 238 nM

Compound: CNC(=O)c1cc(NS(=O)(=O)c2cc(Br)ccc2O)cc(S(F)(F)(F)(F)F)c1
Kd [4]: 848 nM

Compound: COc1ccc(Br)cc1S(=O)(=O)Nc1cc(Cl)cc(C(=O)O)c1O
Kd [4]: 431 nM

Compound: N#CC1(c2cc(NS(=O)(=O)c3cc(Br)ccc3O)c(O)c(C(=O)O)c2)CCCCC1
Kd [4]: 195 nM

Compound: N#CC1(c2cc(NS(=O)(=O)c3ccc(Br)cc3O)c(O)c(C(=O)O)c2)CCC1
ΔTm [5]: 0.42 °C

Compound: COc1ccc(Br)cc1S(=O)(=O)Nc1cc(-c2ccccc2)ccc1O
Kd [4]: 37000 nM

Compound: CNC(=O)c1cc(NS(=O)(=O)c2cc(Br)ccc2O)cc(C2(C#N)CCC2)c1
Kd [4]: 1080 nM

Compound: O=C(O)c1cc(C2CC2)cc(NS(=O)(=O)c2cc(Br)cc(Cl)c2O)c1O
Kd [4]: 207 nM

Compound: O=C(O)c1cc(OC(F)(F)F)cc(NS(=O)(=O)c2cc(Br)cc(Cl)c2O)c1O
inhibition [1]: inactive | Kd [4]: 51 nM

Compound: N#CC1(c2ccc(O)c(NS(=O)(=O)c3cc(Br)ccc3O)c2)CCCC1
Kd [4]: 614 nM

Activity [3]: Active | Kd [4]: 385 nM
Compound: CS(=O)(=O)c1cc(Cl)cc(NS(=O)(=O)c2cc(Br)cc3cccnc23)c1O

Activity [3]: Active | Kd [4]: 825 nM
Compound: CNC(=O)c1cc(C2(C#N)CCC2)cc(NS(=O)(=O)c2cc(Br)cc3cccnc23)c1O

Compound: CNC(=O)c1cc(S(F)(F)(F)(F)F)cc(NS(=O)(=O)c2cc(Br)ccc2O)c1O
Kd [4]: 204 nM

Compound: COc1ccccc1S(=O)(=O)Nc1cc(Cl)ccc1O
Kd [4]: > 40000 nM

Compound: O=C(O)c1cc(Cl)cc(NS(=O)(=O)c2cc(Br)cc(Cl)c2O)c1O
ΔTm [5]: 4.05 °C | Kd [4]: 163 nM

Kd [4]: > 125000 nM
Compound: CCOc1ccc(S(=O)(=O)Nc2ccccc2C(=O)O)c(C)c1C

Compound: O=C(O)c1cc(OC(F)(F)F)cc(NS(=O)(=O)c2cc(Br)ccc2O)c1O
Kd [4]: 137 nM

Compound: COc1ccc(Br)cc1S(=O)(=O)Nc1ccccc1O
Kd [4]: > 40000 nM

Kd [4]: 104 nM
Compound: N#CC1(c2cc(NS(=O)(=O)c3cc(Br)cc4cccnc34)c(O)c(C(=O)O)c2)CCC1

Compound: CS(=O)(=O)c1cc(Cl)cc(NS(=O)(=O)c2cc(Br)cc(Cl)c2O)c1O
inhibition (Homo sapiens): Active | Activity [3]: Active | Kd [4]: 123 nM

Compound: CNC(=O)c1cc(C2(C#N)CCCCC2)cc(NS(=O)(=O)c2cc(Br)ccc2O)c1O
inhibition [1]: inactive | Kd [4]: 779 nM

Compound: CNC(=O)c1cc(C2(C#N)CCC2)cc(NS(=O)(=O)c2cc(Br)ccc2O)c1O
inhibition (Homo sapiens): Active | Activity [2]: Active | solubility [6]: > 100 µM | Fu [7]: < 0.0006% | Papp [8]: 45.2 ×10⁻⁶ cm/s | Activity [3]: Active | Kd [4]: 566 nM

Compound: COc1ccc(Br)cc1S(=O)(=O)Nc1cc(C(C)(C)C)ccc1O
Kd [4]: 3780 nM

Kd [4]: 47 nM
Compound: O=C(O)c1cc(S(F)(F)(F)(F)F)cc(NS(=O)(=O)c2cc(Br)cc3cccnc23)c1O

Compound: COc1ccc(I)cc1S(=O)(=O)Nc1cc(Cl)ccc1O
Kd [4]: 8390 nM

Compound: CS(=O)(=O)c1cc(Cl)cc(NS(=O)(=O)c2cc(Br)cc(Cl)c2O)c1
solubility [6]: > 100 µM | Fu [7]: 0.0007% | Papp [8]: 3.89 ×10⁻⁶ cm/s | Kd [4]: 220 nM

Compound: CNC(=O)c1cc(C2(C#N)CCCCC2)cc(NS(=O)(=O)c2cc(Br)cc(Cl)c2O)c1O
Activity [2]: Active | Activity [3]: Active | Kd [4]: 362 nM

Compound: N#CC1(c2ccc(O)c(NS(=O)(=O)c3cc(Br)ccc3O)c2)CCCCC1
Kd [4]: 229 nM

Compound: N#CC1(c2ccc(O)c(NS(=O)(=O)c3cc(Br)ccc3O)c2)CCC1
inhibition (Homo sapiens): Active | solubility [6]: > 100 µM | ΔTm [5]: 2.63 °C | Fu [7]: < 0.0005% | Papp [8]: 27.8 ×10⁻⁶ cm/s | Kd [4]: 289 nM

Compound: CS(=O)(=O)c1cc(NS(=O)(=O)c2cc(Br)ccc2O)cc(S(F)(F)(F)(F)F)c1
solubility [6]: > 100 µM | Fu [7]: 0.002% | Papp [8]: 16.1 ×10⁻⁶ cm/s | Kd [4]: 511 nM

Compound: CS(=O)(=O)c1cc(C2(C#N)CCC2)cc(NS(=O)(=O)c2cc(Br)ccc2O)c1O
Kd [4]: 349 nM

Compound: N#CC1(c2cc(NS(=O)(=O)c3cc(Br)ccc3O)c(O)c(C(=O)O)c2)CCC1
Activity [2]: Active | ΔTm [5]: 3.9 °C | Activity [3]: Active | Kd [4]: 67 nM

Compound: CS(=O)(=O)c1cc(Cl)cc(NS(=O)(=O)c2cc(Br)ccc2O)c1O
inhibition (Homo sapiens): Active | Kd [4]: 1070 nM

Activity [3]: Active | Kd [4]: 304 nM
Compound: COc1ccc(Br)cc1S(=O)(=O)Nc1cc(Cl)cc(S(C)(=O)=O)c1O

Compound: O=C(O)c1cc(S(F)(F)(F)(F)F)cc(NS(=O)(=O)c2cc(Br)ccc2O)c1O
inhibition [1]: inactive | Kd [4]: 47 nM

Compound: O=C(O)c1cc(Cl)cc(NS(=O)(=O)c2cc(Br)ccc2O)c1O
ΔTm [5]: 4.05 °C | Kd [4]: 223 nM

Compound: O=C(O)c1cc(NS(=O)(=O)c2cc(Br)ccc2O)cc(S(F)(F)(F)(F)F)c1
Kd [4]: 64 nM

Compound: O=S(=O)(Nc1cc(S(F)(F)(F)(F)F)ccc1O)c1cc(Br)ccc1O
inhibition (Homo sapiens): Active | solubility [6]: > 100 µM | Papp [8]: 14.7 ×10⁻⁶ cm/s | Kd [4]: 110 nM

Compound: O=S(=O)(Nc1cc(Cl)ccc1O)c1cccc(Br)c1
Kd [4]: 36100 nM

Compound: CS(=O)(=O)c1cc(NS(=O)(=O)c2cc(Br)cc(Cl)c2O)cc(S(F)(F)(F)(F)F)c1
Activity [3]: Active | Kd [4]: 93 nM

Compound: CS(=O)(=O)c1cc(C2(C#N)CCC2)cc(NS(=O)(=O)c2cc(Br)cc(Cl)c2O)c1O
Kd [4]: 110 nM

Compound: N#CC1(c2cc(NS(=O)(=O)c3cc(Br)cc(Cl)c3O)c(O)c(C(=O)O)c2)CCCCC1
Activity [2]: Active | ΔTm [5]: 6.38 °C | Activity [3]: Active | Kd [4]: 38 nM
